The source of these data is ChEMBL document CHEMBL4007421, “Discovery and Preclinical Characterization of 3-((4-(4-Chlorophenyl)-7-fluoroquinoline-3-yl)sulfonyl)benzonitrile, a Novel Non-acetylenic Metabotropic Glutamate Receptor 5 (mGluR5) Negative Allosteric Modulator for Psychiatric Indications” (J Med Chem, 2017).

Data set [1] is described as follows: Plasma concentration in po dosed Wistar rat dosed 1 hr prior to first daily trial by Morris water maze test. Type of data set: ADME, organism-based.
Data set [2] in a line: Tmax in female beagle dog at 0.5 mg/kg, iv administered as infusion. The settings on record: in vivo. Type of data set: ADME, organism-based, Canis lupus familiaris. An outline of the steps: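 Single-dose PK: i.v. and oral dosing in Crl:CD(SD) rats and beagle dogs, plus a pilot oral nasogastric study in Cynomolgus monkeys using a Type IV lipid formulation. Rat i.v. vehicle was 80% cosolvent. Monkeys were fasted from 2 h before until 2 h after dosing, n=3 per sex. Rats also received [14C]-labelled compound orally at 50 mg/kg, with total radioactivity followed. Parameters are means; monkey values are medians.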

A short description of data set [3]: Clearance in male beagle dog at 0.5 mg/kg, iv administered as infusion. It is filed as ADME, organism-based, Canis lupus familiaris. Particulars: in vivo.
Another data set has as its target Cytochrome P450 2D6 (Homo sapiens, UniProt P10635). Put plainly: Inhibition of CYP2D6 in human liver microsomes. Type of data set: ADME.
The test system of the next data set is Liver. Put plainly: Intrinsic clearance in dog liver microsomes at 2.5 uM assessed per gram of liver. It is filed as ADME, Canis lupus familiaris, microsome. For orientation: Microsomes from liver hold many membrane-bound enzymes, among them those of drug oxidation.
Data set [4] deals with Rattus norvegicus. Put plainly: Anxiolytic activity in ip dosed Wistar rat assessed as increase in water drinking time during punished period administered as suspension by Vogel punished drinking conflict test. Type of data set: functional. Particulars: read-out: MED. An outline of the steps: (§1)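 Vogel punished-drinking test in rats, single i.p. or p.o. dose as suspension in 5% Tween 80; plasma sampled ~45 min after i.p. or ~75 min after p.o. dosing.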

Data set [5] can be described thus: Plasma concentration in Wistar rat at 1 mg/kg, po after 75 mins. Type of data set: ADME, organism-based. An outline of the steps: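 Plasma levels taken right after the Vogel test (~75 min after oral dose) following single oral doses in lipid-based formulations; data pooled from four experiments; mean±SD.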
Data set [6] relates to Rattus norvegicus. Put plainly: Anxiolytic activity in po dosed Wistar rat assessed as increase in water drinking time during punished period administered as suspension by Vogel punished drinking conflict test. It is filed as functional. Particulars: read-out: MED. A digest of the protocol: as §1
Data set [7] can be described thus: Cmax in fasted male beagle dog at 1 mg/kg, po. It is filed as ADME, organism-based, Canis lupus familiaris. Also noted: dose 1 mg/kg, route oral. The settings on record: in vivo.
A short description of data set [8]: Cmax in fasted female beagle dog at 1 mg/kg, po. It is filed as ADME, organism-based, Canis lupus familiaris. Also noted: dose 1 mg/kg, route oral. Particulars: in vivo.
Data set [9] in a line: Plasma protein binding in human. It is filed as ADME, cell-free. Particulars: read-out: PPB (converted).
Data set [10] can be described thus: Clearance in female beagle dog at 0.5 mg/kg, iv administered as infusion. Type of data set: ADME, organism-based, Canis lupus familiaris. The settings on record: in vivo.

Bounds are passed on as bounds.

Cytochrome P450 2D6, sequence (P10635 whole entry): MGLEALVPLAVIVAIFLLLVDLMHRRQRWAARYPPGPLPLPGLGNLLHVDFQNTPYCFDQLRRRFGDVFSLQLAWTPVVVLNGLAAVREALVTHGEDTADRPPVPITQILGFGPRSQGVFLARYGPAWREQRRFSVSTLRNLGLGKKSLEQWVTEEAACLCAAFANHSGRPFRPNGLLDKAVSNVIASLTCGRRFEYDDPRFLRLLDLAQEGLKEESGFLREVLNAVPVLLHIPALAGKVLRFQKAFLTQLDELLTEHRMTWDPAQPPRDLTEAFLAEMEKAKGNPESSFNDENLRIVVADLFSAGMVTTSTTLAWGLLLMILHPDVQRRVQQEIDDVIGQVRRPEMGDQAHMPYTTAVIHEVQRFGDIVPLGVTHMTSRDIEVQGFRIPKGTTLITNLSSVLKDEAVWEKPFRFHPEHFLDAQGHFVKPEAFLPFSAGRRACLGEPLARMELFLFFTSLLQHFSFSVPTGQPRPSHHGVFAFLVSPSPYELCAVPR

One may read the Tmax as the time from dosing to the highest level. By clearance is commonly meant the rate of elimination divided by the concentration. As usually defined, the IC50 is the point on the concentration scale where inhibition reaches its midpoint. One may read the Cmax as the peak of the concentration-time curve. `N#Cc1cccc(S(=O)(=O)c2cnc3cc(F)ccc3c2-c2ccc(Cl)cc2)c1` returned a concentration at 1 h in data set [1] of 986 nM. In data set [2], the Tmax worked out at 30 min. Also, the clearance in [3] is 6.43 mL/min/kg; in data set [10], 9.22 mL/min/kg. In addition, on Cytochrome P450 2D6, the IC50 was more than 10 µM. In the data set on Liver, this compound returned a CLint of 0.27 mL/min/g. Also, the minimal effective dose amounted to 3 mg/kg in the data set on Rattus norvegicus [4] and 0.5 mg/kg in the data set with Rattus norvegicus [6]. In addition, the concentration at 1.25 h in data set [5] is 99 nM. Besides, the Cmax in data set [7] was 492 nM; in data set [8], 551 nM. In data set [9], the fraction unbound is 0.0039.
